Measurements of several laboratories.
Lines come from different studies, so protocols differ. Converted amounts (≈) assume the structure as drawn.

SMILES	tested on	assay	test system	conditions	quantity	value
COc1ccc(Nc2cnnc3cc(-c4cnc(N5CCCN(C)CC5)nc4)ccc23)nc1	Leishmania major	parasite growth		intracellular, amastigote	EC50	> 23 µM
CCC(=CCc1c(O)cc2c(c1O)C(=O)C[C@@H](c1ccccc1O)O2)CC	HeLa	cell growth or viability, MTT		30 µM, 48 h	inhibition	9.27%
CNC(=S)NN=Cc1ccc(O)c(OC)c1	Leishmania major	parasite growth	J774.A1	72 h, intracellular, amastigote	IC50	112 µM
COc1c(N2C[C@@H]3CCCN[C@@H]3C2)c(F)cc2c(=O)c(C(=O)O)cn(C3CC3)c12	Enterococcus faecalis	microbial growth, broth dilution		clinical isolate	MIC50	0.5 µg/mL (≈ 1.25 µM)
COc1ccc(Nc2cnnc3cc(-c4cnc(N5CCN(C)CC5)nc4)ccc23)cc1Cl	Leishmania major	parasite growth		intracellular, amastigote	EC50	> 2.2 µM
CC[C@H]1OC(=O)[C@H](C)[C@@H](O[C@H]2C[C@@](C)(OC)[C@@H](O)[C@H](C)O2)[C@H](C)[C@@H](O[C@@H]2O[C@H](C)C[C@H](N(C)C)[C@H]2O)[C@](C)(O)C[C@@H](C)/C(=N\OCOCCOC)[C@H](C)[C@@H](O)[C@]1(C)O	Enterococcus faecalis	microbial growth		clinical isolate	MIC90	> 128 µg/mL
C[C@@H]1[C@H](O)[C@@H](C)/C=C/C=C/C=C/C=C/C=C/C=C/C=C/[C@H](O[C@@H]2O[C@H](C)[C@@H](O)[C@H](N)[C@@H]2O)C[C@@H]2O[C@](O)(C[C@@H](O)C[C@@H](O)[C@H](O)CC[C@@H](O)C[C@@H](O)CC(=O)O[C@H]1C)C[C@H](O)[C@H]2C(=O)O	Leishmania major	parasite growth, MTT		72 h, promastigote	IC50	9.6 µM
CCC(=CCc1c(O)cc2c(c1O)C(=O)C[C@@H](c1ccc(O)cc1)O2)CC	HeLa	cell growth or viability, MTT		100 µM, 48 h	inhibition	99.5%
